Experimental data reported in ChEMBL document CHEMBL5058577, “EUbOPEN Chemogenomics Library 2 (Multiplex)” (2022).

Tested on: HEK-293T
Test: Multiplex assay against HEK293T
Type: toxicity, cell-based
Details: human
Summary of the method: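 Compound was added to live cells that had been stained at seeding with Hoechst33342, BioTracker Green Microtubule Cytoskeleton Dye, MitoTracker Red and Annexin V Alexa Fluor 680, and imaging followed on a CQ1 microscope at 37°C and 5% CO2. CellPathfinder machine-learning gating divided cells into Hoechst high-intensity objects or normal cells, normal cells into healthy, pyknosed or fragmented nuclei, and pyknosed cells into mitotic or apoptotic. Tubulin, mitochondrial-mass and membrane-permeability phenotypes are per cents of healthy-nucleus cells.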

[1] = 12 h, 1 µM, compound concentration 1 uM, replicate 1
[2] = 12 h, 1 µM, compound concentration 1 uM, replicate 2
[3] = 12 h, 10 µM, compound concentration 10 uM, replicate 1
[4] = 12 h, 10 µM, compound concentration 10 uM, replicate 2
[5] = 24 h, 1 µM, compound concentration 1 uM, replicate 1
[6] = 24 h, 1 µM, compound concentration 1 uM, replicate 2
[7] = 24 h, 10 µM, compound concentration 10 uM, replicate 1
[8] = 24 h, 10 µM, compound concentration 10 uM, replicate 2
[9] = 48 h, 1 µM, compound concentration 1 uM, replicate 1
[10] = 48 h, 1 µM, compound concentration 1 uM, replicate 2
[11] = 48 h, 10 µM, compound concentration 10 uM, replicate 1
[12] = 48 h, 10 µM, compound concentration 10 uM, replicate 2

SMILES: Nc1nc(-c2ccco2)c2cnn(Cc3ccccc3F)c2n1
- Population Apoptotic (%) [1]: 37%
- Population Fragmented Nuclei (%) [1]: 6%
- Population Healthy Nuclei (%) [1]: 76%
- Population Hoechst High Intensity Objects (%) [1]: 9%
- Population Membrane Permeable-Phenotype (%) [1]: 0%
- Population Mitochondria Different-Phenotype (%) [1]: 58%
- Population Mitotic Cells (%) [1]: 62%
- Population Normal (%) [1]: 90%
- Population Pyknosed Nuclei (%) [1]: 16%
- Population Tubulin-Different-Phenotype (%) [1]: 41%
- Total Cell Count [1]: 300
- Population Apoptotic (%) [2]: 36%
- Population Fragmented Nuclei (%) [2]: 5%
- Population Healthy Nuclei (%) [2]: 81%
- Population Hoechst High Intensity Objects (%) [2]: 11%
- Population Mitochondria Different-Phenotype (%) [2]: 64%
- Population Mitotic Cells (%) [2]: 63%
- Population Normal (%) [2]: 88%
- Population Pyknosed Nuclei (%) [2]: 13%
- Population Tubulin-Different-Phenotype (%) [2]: 23%
- Total Cell Count [2]: 404
- Population Apoptotic (%) [3]: 33%
- Population Fragmented Nuclei (%) [3]: 7%
- Population Healthy Nuclei (%) [3]: 73%
- Population Hoechst High Intensity Objects (%) [3]: 8%
- Population Membrane Permeable-Phenotype (%) [3]: 0%
- Population Mitochondria Different-Phenotype (%) [3]: 61%
- Population Mitotic Cells (%) [3]: 66%
- Population Normal (%) [3]: 91%
- Population Pyknosed Nuclei (%) [3]: 19%
- Population Tubulin-Different-Phenotype (%) [3]: 43%
- Total Cell Count [3]: 306
- Population Apoptotic (%) [4]: 40%
- Population Fragmented Nuclei (%) [4]: 6%
- Population Healthy Nuclei (%) [4]: 76%
- Population Hoechst High Intensity Objects (%) [4]: 12%
- Population Mitochondria Different-Phenotype (%) [4]: 68%
- Population Mitotic Cells (%) [4]: 60%
- Population Normal (%) [4]: 87%
- Population Pyknosed Nuclei (%) [4]: 17%
- Population Tubulin-Different-Phenotype (%) [4]: 26%
- Total Cell Count [4]: 265
- Population Apoptotic (%) [5]: 30%
- Population Fragmented Nuclei (%) [5]: 7%
- Population Healthy Nuclei (%) [5]: 77%
- Population Hoechst High Intensity Objects (%) [5]: 7%
- Population Membrane Permeable-Phenotype (%) [5]: 0%
- Population Mitochondria Different-Phenotype (%) [5]: 36%
- Population Mitotic Cells (%) [5]: 69%
- Population Normal (%) [5]: 92%
- Population Pyknosed Nuclei (%) [5]: 15%
- Population Tubulin-Different-Phenotype (%) [5]: 26%
- Total Cell Count [5]: 396
- Population Apoptotic (%) [6]: 28%
- Population Fragmented Nuclei (%) [6]: 9%
- Population Healthy Nuclei (%) [6]: 81%
- Population Hoechst High Intensity Objects (%) [6]: 5%
- Population Mitochondria Different-Phenotype (%) [6]: 46%
- Population Mitotic Cells (%) [6]: 71%
- Population Normal (%) [6]: 94%
- Population Pyknosed Nuclei (%) [6]: 9%
- Population Tubulin-Different-Phenotype (%) [6]: 17%
- Total Cell Count [6]: 514
- Population Apoptotic (%) [7]: 38%
- Population Fragmented Nuclei (%) [7]: 11%
- Population Healthy Nuclei (%) [7]: 67%
- Population Hoechst High Intensity Objects (%) [7]: 6%
- Population Membrane Permeable-Phenotype (%) [7]: 2%
- Population Mitochondria Different-Phenotype (%) [7]: 52%
- Population Mitotic Cells (%) [7]: 61%
- Population Normal (%) [7]: 93%
- Population Pyknosed Nuclei (%) [7]: 21%
- Population Tubulin-Different-Phenotype (%) [7]: 31%
- Total Cell Count [7]: 334
- Population Apoptotic (%) [8]: 35%
- Population Hoechst High Intensity Objects (%) [8]: 10%
- Population Membrane Permeable-Phenotype (%) [8]: 0%
- Population Mitochondria Different-Phenotype (%) [8]: 59%
- Population Mitotic Cells (%) [8]: 64%
- Population Normal (%) [8]: 89%
- Population Tubulin-Different-Phenotype (%) [8]: 23%
- Total Cell Count [8]: 328
- Population Apoptotic (%) [9]: 32%
- Population Fragmented Nuclei (%) [9]: 12%
- Population Healthy Nuclei (%) [9]: 75%
- Population Hoechst High Intensity Objects (%) [9]: 3%
- Population Membrane Permeable-Phenotype (%) [9]: 1%
- Population Mitochondria Different-Phenotype (%) [9]: 31%
- Population Mitotic Cells (%) [9]: 67%
- Population Normal (%) [9]: 96%
- Population Pyknosed Nuclei (%) [9]: 12%
- Population Tubulin-Different-Phenotype (%) [9]: 18%
- Total Cell Count [9]: 641
- Population Apoptotic (%) [10]: 28%
- Population Fragmented Nuclei (%) [10]: 14%
- Population Healthy Nuclei (%) [10]: 78%
- Population Hoechst High Intensity Objects (%) [10]: 4%
- Population Mitochondria Different-Phenotype (%) [10]: 21%
- Population Mitotic Cells (%) [10]: 71%
- Population Normal (%) [10]: 95%
- Population Pyknosed Nuclei (%) [10]: 7%
- Population Tubulin-Different-Phenotype (%) [10]: 14%
- Total Cell Count [10]: 769
- Population Apoptotic (%) [11]: 36%
- Population Fragmented Nuclei (%) [11]: 16%
- Population Healthy Nuclei (%) [11]: 73%
- Population Hoechst High Intensity Objects (%) [11]: 7%
- Population Membrane Permeable-Phenotype (%) [11]: 0%
- Population Mitochondria Different-Phenotype (%) [11]: 42%
- Population Mitotic Cells (%) [11]: 63%
- Population Normal (%) [11]: 92%
- Population Pyknosed Nuclei (%) [11]: 9%
- Population Tubulin-Different-Phenotype (%) [11]: 19%
- Total Cell Count [11]: 412
- Population Apoptotic (%) [12]: 28%
- Population Fragmented Nuclei (%) [12]: 13%
- Population Healthy Nuclei (%) [12]: 74%
- Population Mitochondria Different-Phenotype (%) [12]: 43%
- Population Mitotic Cells (%) [12]: 71%
- Population Pyknosed Nuclei (%) [12]: 12%
- Population Tubulin-Different-Phenotype (%) [12]: 15%
- Total Cell Count [12]: 398
